Results on 30 molecules are retold here after ChEMBL document CHEMBL1125585, “(Methoxyalkyl)thiazoles: a new series of potent, selective, and orally active 5-lipoxygenase inhibitors displaying high enantioselectivity” (J Med Chem, 1991).

Structures are written as SMILES. Bounds are passed on as bounds.

The IC50 is the midpoint of a concentration-inhibition curve. One may read the ED50 as the midpoint of the dose-response relation. Read a high ED50 as a need for a large dose.

For test [1], the species on record is Homo sapiens. The test is described as follows: In vitro inhibition of LTB4 synthesis in human whole blood. In kind it is functional. In outline: (§1)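 Eicosanoid (LTB4, PGE2, TXB2) generation measured in vitro in heparinised rat or human whole blood; IC50s given ± SE with the number of determinations.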
The species entered for test [2] is Rattus norvegicus. As to the kind of experiment: In vitro inhibition of PGE-2 synthesis against rat whole blood. In kind it is functional. The conditions noted are these: in the assay text read “TXB2” for “PGE-2”. In outline:
as §1

The species entered for test [3] is Rattus norvegicus. The test is described as follows: In vitro inhibition of LTB4 synthesis in rat whole blood. Format: functional. In outline: as §1
Test [4] is filed under the species Mus musculus. The test is described as follows: In vitro inhibition of LTC4 synthesis in plasma free mouse macrophages. Format: functional. In outline: (§2)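 LTC4 and PGE2 synthesis measured in plasma-free cultures of murine peritoneal macrophages.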
Test [5] deals with T1, Polyunsaturated fatty acid 5-lipoxygenase (Mus musculus, UniProt P48999).
T1 sequence (P48999 whole entry): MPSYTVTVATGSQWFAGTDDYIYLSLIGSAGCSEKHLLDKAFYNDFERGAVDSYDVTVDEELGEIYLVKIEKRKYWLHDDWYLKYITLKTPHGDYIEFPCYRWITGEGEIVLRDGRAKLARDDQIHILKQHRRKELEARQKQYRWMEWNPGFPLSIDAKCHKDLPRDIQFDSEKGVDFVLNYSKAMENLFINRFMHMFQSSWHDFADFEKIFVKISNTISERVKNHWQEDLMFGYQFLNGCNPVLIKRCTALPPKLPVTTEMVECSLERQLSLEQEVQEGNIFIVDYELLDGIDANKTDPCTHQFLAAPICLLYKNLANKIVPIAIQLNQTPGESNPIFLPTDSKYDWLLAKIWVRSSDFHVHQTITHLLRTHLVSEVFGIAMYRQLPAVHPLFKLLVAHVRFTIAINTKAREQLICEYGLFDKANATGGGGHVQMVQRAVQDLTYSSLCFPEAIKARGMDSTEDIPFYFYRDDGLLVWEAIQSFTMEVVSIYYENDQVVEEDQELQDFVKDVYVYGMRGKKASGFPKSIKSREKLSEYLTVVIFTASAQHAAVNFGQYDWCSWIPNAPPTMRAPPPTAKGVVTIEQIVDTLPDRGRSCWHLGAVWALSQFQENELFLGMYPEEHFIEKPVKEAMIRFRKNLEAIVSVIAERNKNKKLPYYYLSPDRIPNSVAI
As to the kind of experiment: Inhibition of 5-lipoxygenase in mouse macrophages. In outline: as §2

The species named for test [6] is Homo sapiens. As to the kind of experiment: In vitro inhibition of TXB2 synthesis in human whole blood. Format: functional. In outline:
as §1

Test [7] has as its system Rattus norvegicus. As to the kind of experiment: Compound was evaluated ex vivo for inhibition of LTB4 synthesis in rat on oral administration. Format: functional. In outline: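 Rats dosed orally at 1 mL/kg with a suspension made by mixing 300 µL of compound in DMSO into 15 mL of 0.5% hydroxypropyl methyl cellulose with 0.1% polysorbate 80. Controls got the same volume of vehicle. After 1 h the animals were killed and bled, and LTB4 and TXB2 synthesis was measured in the blood ex vivo, n = 5 per point.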

The target in test [8] is T2, Polyunsaturated fatty acid 5-lipoxygenase (Rattus norvegicus, UniProt P12527).
T2 sequence (P12527 whole entry): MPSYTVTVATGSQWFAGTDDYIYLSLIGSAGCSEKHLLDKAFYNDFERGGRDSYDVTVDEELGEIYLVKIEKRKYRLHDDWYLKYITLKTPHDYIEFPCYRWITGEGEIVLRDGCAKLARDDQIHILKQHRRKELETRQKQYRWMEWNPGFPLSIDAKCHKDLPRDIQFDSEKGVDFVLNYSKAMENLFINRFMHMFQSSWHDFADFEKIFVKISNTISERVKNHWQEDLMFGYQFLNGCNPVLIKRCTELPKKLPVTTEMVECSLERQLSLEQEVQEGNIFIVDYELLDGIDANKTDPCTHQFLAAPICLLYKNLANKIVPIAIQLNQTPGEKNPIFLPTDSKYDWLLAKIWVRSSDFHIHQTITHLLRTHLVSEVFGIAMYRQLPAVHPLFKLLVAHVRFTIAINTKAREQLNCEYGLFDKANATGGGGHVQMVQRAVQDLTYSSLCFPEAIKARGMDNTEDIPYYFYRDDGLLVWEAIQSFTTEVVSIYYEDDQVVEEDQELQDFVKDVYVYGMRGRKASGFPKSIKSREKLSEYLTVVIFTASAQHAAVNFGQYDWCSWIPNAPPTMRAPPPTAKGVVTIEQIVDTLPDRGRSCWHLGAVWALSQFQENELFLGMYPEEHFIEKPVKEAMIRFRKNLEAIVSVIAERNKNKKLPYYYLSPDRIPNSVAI
The test is described as follows: Compound was tested for the inhibition of 5-lipoxygenase (5-Lpo) in rat whole blood. In kind it is tissue-based. In outline: as §1

The species entered for test [9] is Mus musculus. As to the kind of experiment: In vitro inhibition of PGE-2 synthesis in plasma free mouse macrophages. Format: functional. In outline: as §2
Test [10] concerns the target T3, Polyunsaturated fatty acid 5-lipoxygenase (Homo sapiens, UniProt P09917).
T3 sequence (P09917 whole entry): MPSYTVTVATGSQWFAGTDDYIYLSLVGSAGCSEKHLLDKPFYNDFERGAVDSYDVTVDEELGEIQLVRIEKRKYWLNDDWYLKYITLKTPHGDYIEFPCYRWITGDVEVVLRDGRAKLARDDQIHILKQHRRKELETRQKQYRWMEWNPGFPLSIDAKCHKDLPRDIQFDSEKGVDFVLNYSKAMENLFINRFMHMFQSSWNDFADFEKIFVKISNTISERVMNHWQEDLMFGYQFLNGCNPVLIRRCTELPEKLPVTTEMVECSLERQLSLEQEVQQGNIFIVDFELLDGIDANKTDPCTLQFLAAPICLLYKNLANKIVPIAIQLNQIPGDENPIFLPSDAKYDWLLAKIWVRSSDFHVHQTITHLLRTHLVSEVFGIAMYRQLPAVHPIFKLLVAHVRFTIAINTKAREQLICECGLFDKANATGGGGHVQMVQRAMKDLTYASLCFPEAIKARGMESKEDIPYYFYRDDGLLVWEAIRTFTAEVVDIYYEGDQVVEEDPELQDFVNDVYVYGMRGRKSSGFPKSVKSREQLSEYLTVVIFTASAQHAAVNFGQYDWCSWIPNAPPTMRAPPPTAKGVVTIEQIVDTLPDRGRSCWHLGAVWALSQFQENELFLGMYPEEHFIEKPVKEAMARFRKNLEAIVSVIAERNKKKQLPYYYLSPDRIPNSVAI
As to the kind of experiment: Inhibition of 5-lipoxygenase in human whole blood. In kind it is tissue-based. In outline:
as §1

Test [11] is filed under the species Rattus norvegicus. The test is described as follows: In vitro inhibition of TXB2 synthesis against rat whole blood.
For test [12], the target named is T2, Polyunsaturated fatty acid 5-lipoxygenase. As to the kind of experiment: Compound was tested for the inhibition of 5-lipoxygenase (5-LPO) in rat basophilic leukemia (RBL) cells. Format: cell-based, RBL-1. In outline: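 Cell-free 5-LPO activity was measured spectrophotometrically. The enzyme source was the high-speed supernatant of rat basophilic leukemia (RBL) cells.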

Turning to `CCC(OC)(c1cccc(OCc2ccc3ccccc3c2)c1)c1nccs1` (configuration not stated) [ZM-211965], the IC50 in the test listed under Homo sapiens [1] was 0.4 µM; in the test filed under Rattus norvegicus [2] it was above 100 µM; in the test listed under Rattus norvegicus [3], 0.5 µM; in the test listed under Mus musculus [4], 0.008 µM; in test [5] it was 0.008 µM; in the test filed under Homo sapiens [6] it was above 100 µM. Besides, the figures for the half-maximal inhibitory concentration (IC50) (in test [8]; in the test listed under Mus musculus [9]) were 0.5 µM and above 50 µM, respectively. In the test on Rattus norvegicus [7], this molecule displayed a 50% effective dose (ED50) of 10 mg/kg.

For `CCC(O)(c1cccc(OCC#Cc2cccc(C)c2)c1)c1nccs1` (configuration not stated), the IC50 in test [10] worked out at 2.5 µM.

Turning to `CC(C)C(O)(c1cccc(OCc2ccc3ccccc3c2)c1)c1nccs1` (configuration not stated), the values for the half-inhibitory concentration (IC50) in test [5] and in test [10] were 1 µM and 40 µM, respectively.

For the molecule `COC(C)(c1cccc(OCc2ccc3ccccc3c2)c1)c1nccs1` (stereo in doubt; 2p), the IC50 stood at 0.03 µM in [5] and 0.7 µM in test [10].

Turning to `CCCCCCCCCCOc1cccc(C(O)c2nc(C)c[nH]2)c1` (configuration not stated), in [8], the IC50 was above 30 µM.

With `Cc1cnc(C(O)c2cccc(OCc3ccc4ccccc4c3)c2)[nH]1` (configuration not stated), the IC50 in test [8] was above 30 µM.

With `CCC(OC)(c1cccc(OCc2ccc3ccccc3c2)c1)c1cncs1` (configuration not stated), the IC50 in test [10] is 6.3 µM.

`CCC(OC)(c1cccc(OCc2ccc(F)c(F)c2)c1)c1nccs1` (configuration not stated): the values for the IC50 in [5] and in test [10] were 0.8 µM and 40 µM, respectively.

Regarding `COC(C)(c1cccc(OCc2ccc3ccccc3c2)c1)c1nccs1` (stereo in doubt; 2o), the IC50 was 2 µM in test [5] and around 40 µM in test [10].

Molecule `COC1(c2nccs2)CCc2c(OCc3ccc4ccccc4c3)cccc21` (configuration not stated) showed a 50% inhibitory concentration (IC50) in test [10] above 40 µM.

Regarding `c1ccc2cc(COc3ccc4c(c3)C(c3nccs3)CC4)ccc2c1` (configuration not stated), the IC50 in [10] was above 40 µM.

In [10], `CCC(O)(c1cccc(OCc2ccc(Cl)c(Cl)c2)c1)c1nccs1` (configuration not stated) had an IC50 of 1.1 µM.

In [8], `OC(c1cccc(OCc2ccc3ccccc3c2)c1)c1nccs1` (configuration not stated) registered an IC50 of 30 µM.

Consider `CCC(OC)(c1cccc(OCc2ccc3ccccc3c2)c1)c1nc(C)cs1` (configuration not stated), for which the IC50 in test [5] was 0.82 µM; in test [10] it was around 40 µM.

Regarding `CC(c1cc2ccccc2s1)N(O)C(N)=O` (configuration not stated) [ZILEUTON], the half-inhibitory concentration (IC50) in the test filed under Homo sapiens [1] stood at 2 µM; in the test filed under Rattus norvegicus [3], 2 µM; in the test filed under Mus musculus [4], 1.2 µM; in the test filed under Rattus norvegicus [11], 25 µM; in the test filed under Homo sapiens [6] it was 25 µM; in the test listed under Mus musculus [9], 27 µM. Besides, the 50% effect level in the test on Rattus norvegicus [7] (ED50) was put at a dose of 5 mg/kg.

Take `COC1(c2nccs2)CCc2ccc(OCc3ccc4ccccc4c3)cc21` (single isomer, unassigned; (+)): the half-inhibitory concentration (IC50) was 0.13 µM in test [12], below 0.03 µM in test [5] and 0.5 µM in [10].

Take `COC1(c2nccs2)CCc2ccc(OCc3ccc4ccccc4c3)cc21` (single isomer, unassigned; (-)): the IC50 was above 20 µM in test [12], 1.5 µM in test [5] and above 40 µM in test [10].

`CCC(OC)(c1cccc(OCc2ccc3ccccc3c2)c1)c1cscn1` (configuration not stated) had a 50% inhibitory concentration (IC50) in test [10] of 0.6 µM.

`CCC(OC)(c1ccc(OCc2ccc3ccccc3c2)cc1)c1nccs1` (configuration not stated) registered an IC50 in test [10] of around 40 µM.

As to `COC(C)(c1cccc(OCc2ccc3ccccc3c2)c1)c1nccs1` (configuration not stated), the figures for the concentration for half-maximal inhibition (IC50) in [5], in [8] and in test [10] were 0.005 µM, 0.8 µM and 0.5 µM, respectively.

In turn, `Cc1cnc(C(C)(O)c2cccc(OCc3ccc4ccccc4c3)c2)s1` (configuration not stated) yielded a half-inhibitory concentration (IC50) in test [10] of around 40 µM.

For the molecule `CCC(O)(c1cccc(OCC#Cc2ccccc2)c1)c1nccs1` (configuration not stated), the IC50 came out at 0.03 µM in [5] and 1 µM in [10].

`CCC(O)(c1cccc(OCCCc2ccccc2)c1)c1nccs1` (configuration not stated) returned a half-maximal inhibitory concentration (IC50) in test [10] of 11 µM.

On to `CCCC(O)(c1cccc(OCc2ccc3ccccc3c2)c1)c1nccs1` (configuration not stated), for which the figures for the IC50 in test [5] and in test [10] were 0.08 µM and 8.8 µM, respectively.

In the case of `COC(c1cccc(OCc2ccc3ccccc3c2)c1)c1nccs1` (configuration not stated), the IC50 stood at 0.3 µM in test [5], 6 µM in test [8] and 7 µM in test [10].

Molecule `CCC(OC)(c1cccc(OCc2cccc3ccccc23)c1)c1nccs1` (configuration not stated) returned a concentration for half-maximal inhibition (IC50) in test [10] of 4.8 µM.

Take `COC1(c2nccs2)CCc2ccc(OCc3ccc4ccccc4c3)cc21` (racemic): the half-maximal inhibitory concentration (IC50) in test [12] was found to be 0.8 µM; in test [5] it was 0.014 µM; in test [10] it was 0.7 µM.

In turn, `COC1CCc2ccc(OCc3ccc4ccccc4c3)cc21` (configuration not stated) yielded an IC50 in test [10] above 40 µM.

Take `CCC(OC)(c1nccs1)c1ccccc1OCc1ccc2ccccc2c1` (configuration not stated): the IC50 in [10] was above 40 µM.

On to `CCC(O)(c1cccc(OC/C=C/c2ccccc2)c1)c1nccs1` (configuration not stated), for which the values for the IC50 in test [5] and in [10] were 0.006 µM and 0.8 µM, respectively.
